# Sampled rows, rich in hits. Any-hit rate of the full collection: about 4%.
# CHO parental Ca = signal in parental CHO cells, OX1R antagonist counter-screen; parental CHO-K1, ATP-induced calcium, Fluo-8 fluorescence; inhibition, % at 5.6 µM; 330,000 compounds, 0.63% hits;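 active = inhibition above that plate's mean sample inhibition plus 3 SD, cut at about 26% in these data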;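 also: 0% = ATP-challenged DMSO wells and 100% = DMSO wells without ATP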
#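 Material – parental CHO cells · Reagent – ATP stimulus · Compound – single nominal dose of 5.6 µM per compound · Detection – Fluo-8 fluorescence · Read-out basis – percent inhibition of calcium signal · Controls – ATP-challenged DMSO wells low, unchallenged DMSO wells high · Repeats – no replicates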
# OX1R antag-1 = antagonists of human orexin 1 receptor | O43613 | CHO/OX1R cells, Fluo-8 calcium fluorescence, orexin A | inhibition, % at 5 µM | 330,000 compounds, 0.43% hits;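 active = inhibition above its plate's threshold, mean inhibition of all tested compounds on the plate plus 3 SD, cut at about 37% in these data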;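 also: 0% = orexin A challenge wells and 100% = SB-334867-A antagonist wells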
# Target sequence (O43613 whole entry, looked up): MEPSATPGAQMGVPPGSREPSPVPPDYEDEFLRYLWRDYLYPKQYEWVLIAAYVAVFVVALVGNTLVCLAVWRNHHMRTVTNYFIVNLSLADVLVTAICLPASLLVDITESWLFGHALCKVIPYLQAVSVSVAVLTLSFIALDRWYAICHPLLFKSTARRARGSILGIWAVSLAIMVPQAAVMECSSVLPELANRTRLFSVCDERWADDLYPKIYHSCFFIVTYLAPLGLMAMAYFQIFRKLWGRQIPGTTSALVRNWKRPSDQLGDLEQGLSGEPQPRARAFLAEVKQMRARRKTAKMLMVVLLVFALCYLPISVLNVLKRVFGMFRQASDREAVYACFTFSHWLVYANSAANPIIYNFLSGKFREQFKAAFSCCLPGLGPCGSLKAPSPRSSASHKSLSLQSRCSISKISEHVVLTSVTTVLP
# TAAR1 antagonist = antagonists of human TAAR1; Q96RJ0; CHO RD-HGA16 TAAR1, Fluo-8 calcium fluorescence, antagonist; inhibition, % at 3 µM; 360,000 compounds, 1.5% hits; AID 624466;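 active = inhibition above a per-plate cutoff, the mean inhibition of test compounds on that plate plus 3 SD, cut at about 49% in these data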;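 also: 0% = DMSO plus EC80 beta-PEA response and 100% = DMSO alone without agonist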
#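 Test system – hTAAR1-expressing CHO RD-HGA16 cells, Gα16-coupled · Also added – β-PEA at EC80 concentration, post-compound challenge · Compound – 3 µM, single point · Incubation – dye loading 75 min at 37 °C, then 30 min room temperature · Measured by – Fluo-8 intracellular calcium dye fluorescence, real-time kinetic reads · Benchmarks – vehicle and agonist controls · Replicates – singlicate, one well per test compound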
# OX1R antag-2 = blocks the human orexin 1 receptor; AID 485270; OX1R-expressing cells, FRET antagonist read-out; 330,000 compounds, 1.8% hits; inhibition, % at 6.6 µM; in the data active = inhibition mostly above about 38%, no sharp cut-off; inactive = mostly below about 40%;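 also: 0% = agonist challenge alone and 100% = reference antagonist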
# TAAR1 ag = agonists of human TAAR1; CHO RD-HGA16 TAAR1, Fluo-8 calcium fluorescence; vehicle wells 0%, saturating PEA agonist 100%; AID 624467; activation, % at 3 µM; 360,000 compounds, 0.99% hits;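 active = activation above the mean activation of all test compounds in the run plus 3 SD, cut at about 38% in these data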
#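 test system = CHO RD-HGA16 cells carrying human TAAR1 plus Gα16 | schedule = 17-24 h seeding, 75 min 37 °C dye, 30 min RT | compound dosing = 3 µM single concentration | control set = DMSO and PEA EC100 | replicates = n 1 | signal = Fluo-8 fluorescence, 5 s baseline then 140 s kinetic read | measure = percent activation vs PEA EC100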
# TAAR1 ag confirm = confirmation of human TAAR1 agonists | shares compounds with TAAR1 ag | CHO RD-HGA16 TAAR1, Fluo-8 calcium fluorescence; scaled: DMSO 0%, maximal phenethylamine 100% | activation, % at 3 µM | 2,400 compounds, 82% hits;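 active = activation above a cutoff set at the run's mean compound activation plus 3 SD, cut at about 39% in these data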
# Ga16 ag counter = nonselective agonist in parental cells, TAAR1 agonist counter-screen. CHO-Ga16 parental, Fluo-8 calcium fluorescence; normalized to maximal ATP response, DMSO zero. shares compounds with TAAR1 ag. 2,400 compounds, 50% hits. activation, % at 3 µM;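 active = activation above the run cutoff, the mean activation over all tested wells plus 3 SD, cut at about 12% in these data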;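 also: 0% = DMSO wells and 100% = maximal ATP response on the peak over basal ratio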
# TAAR1 desensitize = counter-screen for human TAAR1 agonists: agonists that desensitize TAAR1; shares compounds with TAAR1 ag; CHO RD-HGA16 hTAAR1, Fluo-8 calcium, beta-PEA response inhibition; inhibition, % at 3 µM; 2,400 compounds, 46% hits;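 active = inhibition above the run cutoff, the mean inhibition of all test compounds plus 3 SD, cut at about 49% in these data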;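 also: beta-PEA stimulus applied at its EC80; loss of beta-PEA calcium signal after compound pretreatment read as receptor desensitization; 0% = DMSO with beta-PEA at EC80 and 100% = DMSO alone without agonist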
# Ga16 antag count = nonselective Ga16 antagonism, counter-screen; shares compounds with TAAR1 ag; 2,400 compounds, 39% hits; CHO-Ga16 ATP-induced calcium, Fluo-8 fluorescence; inhibition, % at 3 µM; AID 651952;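 active = inhibition above the plate's mean compound inhibition plus 3 SD, computed per plate, cut at about 22% in these data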;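 also: 0% = EC80 ATP with DMSO and 100% = DMSO wells without ATP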
# * = called active by the depositor; / = no result given.
SMILES,CHO parental Ca,OX1R antag-1,TAAR1 antagonist,OX1R antag-2,TAAR1 ag,TAAR1 ag confirm,Ga16 ag counter,TAAR1 desensitize,Ga16 antag count
Cn1nc(C(C)(C)C)c([N+](=O)[O-])c1C(=O)N1CCCCCC1,-5.5,-7.9,-18.7,3.5,1.6,/,/,/,/
CC(C)CNC(=O)c1ccccc1-c1ccccc1C(=O)O,7.2,-4.6,3.0,13.8,53.5*,7.0,5.1,-2.1,7.3
CC(C)NS(=O)(=O)c1ccc(NC(=O)C(C)Oc2ccc(C(=O)c3ccccc3)cc2)cc1 (stereo not given),68.3*,93.3*,105.2*,4.6,122.9*,121.6*,84.5*,104.5*,85.6*
[O-][n+]1ccc(CC(O)(C(F)(F)F)C(F)(F)F)cc1,/,/,-24.6,/,2.0,/,/,/,/
CN(c1ccc(NC(=O)CCc2cn(Cc3ccc(Br)cc3)c3ccccc23)cc1)c1ccccn1,/,/,5.0,/,2.6,/,/,/,/
Cc1ccc(O)c(Nc2ncnc3ccc([N+](=O)[O-])cc23)c1,-17.7,-27.1,-30.8,27.6,1.5,/,/,/,/
Cc1noc(C)c1NC(=O)N(C)C[C@@H]1OCc2cn(nn2)CCCC(=O)N([C@@H](C)CO)C[C@H]1C,/,/,9.1,/,0.8,/,/,/,/
COc1cc2c(-c3ccc(O)cc3)nc3c(c(C)nn3-c3ccccc3)c2cc1OC,-7.5,13.3,50.3*,19.5,40.5*,21.8,14.4*,49.0*,38.4*
Cc1nc2cc(NC(=O)c3ccc(N4C(=O)CCC4=O)cc3)ccc2s1,-9.8,-8.4,4.8,26.5,7.6,/,/,/,/
Oc1ccc(Cl)cc1CNCc1ccc(F)cc1,-14.4,-11.7,28.6,24.8,65.8*,64.7*,30.0*,22.5,10.9
O=S(=O)(NC1=NCCC1)c1cccc(NC(=S)NCCc2ccccc2)c1,-24.5,-3.9,-5.0,15.4,62.4*,11.5,3.7,6.2,8.0
CN1CCN(c2cc(N3CCN(C(=O)c4ccco4)CC3)c3c4c(onc24)-c2ccccc2C3=O)CC1,-11.4,-33.0,/,38.1,/,/,/,/,/
COc1ccc2nc3n(c(=O)c2c1)-c1ncccc1C(=O)NC3CC(C)C (stereo not given),/,/,-15.2,/,0.3,/,/,/,/
CS(=O)(=O)c1ccc(Nc2nc(C(N)Cc3ccccc3)cs2)cc1 (stereo not given),/,/,2.5,/,46.7*,75.1*,1.7,48.3,14.1
Cc1onc(-c2ccccc2)c1C(=O)NCc1ccc2c(c1)OCO2,-13.4,-22.3,-7.1,5.8,5.8,/,/,/,/
CCOC(=O)C1CCCN(C(=O)c2cccc(S(=O)(=O)N3CCCC3)c2)C1 (stereo not given),-13.1,-18.0,2.4,10.1,3.7,/,/,/,/
CCC(C)NC(=O)c1cn(CC)c2ccc(S(=O)(=O)N3CCCCCC3)cc2c1=O (stereo not given),-10.9,-21.6,-9.1,6.0,1.3,/,/,/,/
O=[N+]([O-])c1ccc2nc(-c3cccnc3)[nH]c2c1,-0.3,-13.3,8.5,32.5,7.2,/,/,/,/
Cc1ccc(S(=O)(=O)NC(=O)NCCc2ccccc2)cc1,-16.1,-12.1,18.0,25.4,71.4*,81.0*,-0.2,36.6,13.3
Cc1ccccc1Oc1ccc(Oc2ccccc2C)nn1,2.3,-4.8,28.0,13.2,60.1*,-2.3,0.3,-10.3,-2.0
Cc1oc(-c2cccs2)nc1CS(=O)CC(=O)NCCc1ccccc1 (stereo not given),-14.7,-17.6,-20.9,0.9,58.1*,73.1*,4.1,34.5,4.5
CCc1c(-c2cccc(Br)c2)ncn1CCc1ccccc1OC,/,/,29.0,/,28.1,/,/,/,/
N#C/C(=C\c1ccccn1)c1nc2ccccc2s1,44.5*,57.1*,75.0*,11.7,71.7*,19.1,29.2*,41.5,52.9*

# High-throughput results as filed in PubChem.
